Results reported in ChEMBL document CHEMBL1128667 (J Med Chem, 1995).

What was measured:
[1] = target: Kappa-type opioid receptor (Cavia porcellus, UniProt P41144); experiment: Ability to inhibit [3H]U-69593 binding to guinea pig Opioid receptor kappa 1
How it was run: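 Guinea pig brain membranes depleted of μ and δ sites by BIT/FIT pretreatment, labelled with [3H]U69,593 (1.2-2.3 nM), 4-6 h at 25 °C in 50 mM Tris-HCl pH 7.4 with protease inhibitors and 1 μg/mL captopril. Nonspecific with 1 μM U69,593. 8–10 concentrations, run twice; IC50 and slope factor from curve fitting.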

Sigma 2 receptor [2] = experiment: Ratio of binding affinity towards guinea-pig brain […] receptor to rat liver sigma-2 receptor
[3] = target: Delta-type opioid receptor (Rattus norvegicus, UniProt P33533); experiment: Ability to inhibit [3H]DADLE binding to rat brain delta receptor
Sequence of Delta-type opioid receptor (P33533 whole entry): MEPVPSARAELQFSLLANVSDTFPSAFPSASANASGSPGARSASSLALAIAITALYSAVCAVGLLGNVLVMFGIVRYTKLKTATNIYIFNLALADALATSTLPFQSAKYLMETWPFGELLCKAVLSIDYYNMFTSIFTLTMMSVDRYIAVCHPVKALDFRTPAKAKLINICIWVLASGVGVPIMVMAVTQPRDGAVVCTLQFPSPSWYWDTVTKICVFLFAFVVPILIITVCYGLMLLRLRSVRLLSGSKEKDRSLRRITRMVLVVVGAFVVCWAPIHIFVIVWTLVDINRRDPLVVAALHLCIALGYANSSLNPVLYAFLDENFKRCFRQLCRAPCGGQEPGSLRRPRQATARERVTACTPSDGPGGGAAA
How it was run: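 [3H]DADLE (1.7-2.5 nM) on rat brain membranes, 3-4 h at 25 °C in 10 mM Tris-HCl pH 7.4 with 100 mM choline chloride, 3 mM MnCl2, 100 nM DAMGO blocking μ sites, and protease inhibitors. Nonspecific with 20 μM levallorphan. 8–10 concentrations, run twice; dilutions in Tris/1 mg/mL BSA. IC50 and slope factor from curve fitting.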

Sigma 2 receptor [4] = experiment: Ability to inhibit [3H](+)-DTG binding to rat liver Sigma receptor type 2 in presence of dextrallorphan
How it was run: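 Rat liver membranes (male Sprague–Dawley, 150–200 g; Tris/sucrose homogenisation, differential centrifugation, 25 °C preincubation). 160 μg protein with 5 nM [3H]DTG plus 1 μM dextrallorphan to mask σ1, 50 mM Tris-HCl pH 8.0, 120 min at 25 °C. Nonspecific with 10 μM haloperidol. Filtration. 12 concentrations (0.05–10 000 or 0.5–100 000 nM); Ki via Cheng–Prusoff with Scatchard Kd; 2–3 experiments in duplicate, ±SEM.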

Mu-type opioid receptor = Mu-type opioid receptor (Rattus norvegicus, UniProt P33535); experiment: Ability to inhibit [3H]DAMGO binding to rat brain Opioid receptor mu 1
Sequence of Mu-type opioid receptor (P33535 whole entry): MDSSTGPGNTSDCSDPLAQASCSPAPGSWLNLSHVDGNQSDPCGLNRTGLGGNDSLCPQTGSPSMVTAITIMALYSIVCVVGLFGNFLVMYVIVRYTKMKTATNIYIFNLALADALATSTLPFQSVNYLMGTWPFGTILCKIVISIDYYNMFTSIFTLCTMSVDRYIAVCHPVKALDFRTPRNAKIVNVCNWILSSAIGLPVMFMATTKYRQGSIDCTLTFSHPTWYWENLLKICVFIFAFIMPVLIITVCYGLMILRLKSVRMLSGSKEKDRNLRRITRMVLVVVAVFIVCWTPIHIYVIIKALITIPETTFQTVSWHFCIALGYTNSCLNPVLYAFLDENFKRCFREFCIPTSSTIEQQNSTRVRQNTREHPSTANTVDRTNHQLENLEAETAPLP
How it was run: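 Rat brain membranes labelled with [3H]DAMGO (1-3 nM), 4 h at 25 °C in 50 mM Tris-HCl pH 7.4 with protease inhibitor cocktail. Nonspecific with 20 μM levallorphan. 8–10 concentrations, run twice; dilutions in Tris with 1 mg/mL BSA, 1 mM stocks in Tris containing 10% DMSO/5% Emulphor. IC50 and slope factor from curve fitting.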

[5] = Ability to inhibit [3H](+)-pentazocine binding to guinea pig brain Sigma receptor type 1

Sequence of Kappa-type opioid receptor (P41144 whole entry): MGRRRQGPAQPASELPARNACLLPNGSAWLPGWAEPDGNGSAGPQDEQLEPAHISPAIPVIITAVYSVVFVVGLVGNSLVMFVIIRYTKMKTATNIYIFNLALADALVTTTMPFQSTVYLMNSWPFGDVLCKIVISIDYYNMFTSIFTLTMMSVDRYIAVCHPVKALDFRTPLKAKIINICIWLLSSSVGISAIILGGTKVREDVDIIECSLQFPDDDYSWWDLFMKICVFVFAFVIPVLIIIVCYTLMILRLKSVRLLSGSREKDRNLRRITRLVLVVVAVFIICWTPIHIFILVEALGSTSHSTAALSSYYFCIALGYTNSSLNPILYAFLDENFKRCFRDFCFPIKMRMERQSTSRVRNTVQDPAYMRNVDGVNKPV

## CN1CCC2(c3cccc(O)c3)CC(=O)/C(=C/c3ccc4ccccc4c3)C1C2 (stereo not drawn)
[1]
  Ki: > 500 nM
Sigma 2 receptor [2]
  Ratio: 0.21
[3]
  Ki: 142 nM
Sigma 2 receptor [4]
  Ki: 80.2 nM
Mu-type opioid receptor
  Ki: 2.2 nM

## CN1CCC2(c3cccc(O)c3)CC(=O)/C(=C/c3cccc(I)c3)C1C2 (stereo not drawn)
[1]
  Ki: > 500 nM
Sigma 2 receptor [2]
  Ratio: 68
[3]
  Ki: 141 nM
Sigma 2 receptor [4]
  Ki: 24 nM
Mu-type opioid receptor
  Ki: 9.1 nM

## CN1CCC2(c3cccc(O)c3)CC(=O)/C(=C/C3CC3)C1C2 (stereo not drawn)
[1]
  Ki: > 500 nM
Sigma 2 receptor [2]
  Ratio: 0.18
[3]
  Ki: > 1000 nM
Sigma 2 receptor [4]
  Ki: 356 nM
Mu-type opioid receptor
  Ki: 11.2 nM

## COc1cccc(C23CCN(C)C(C2)/C(=C\c2ccccc2)C(=O)C3)c1 (single isomer, unassigned; (+)) [listing 1 of 2 here]
[1]
  Ki: > 500 nM
Sigma 2 receptor [4]
  Ki: 52 nM

## CN1CCC2(c3cccc(O)c3)CC(=O)/C(=C/c3ccccc3)C1C2 (single isomer, unassigned; (+)) [listing 1 of 2 here]
[1]
  Ki: 1090 nM
[3]
  Ki: 735 nM
Sigma 2 receptor [4]
  Ki: 16.5 nM
Mu-type opioid receptor
  Ki: 37.6 nM

## COc1ccc(/C=C2/C(=O)CC3(c4cccc(O)c4)CCN(C)C2C3)cc1 (single isomer, unassigned; (+)) [listing 1 of 2 here]
[1]
  Ki: > 500 nM
[3]
  Ki: 127 nM
Sigma 2 receptor [4]
  Ki: 21.6 nM
Mu-type opioid receptor
  Ki: 3.9 nM

## COc1cccc(/C=C2/C(=O)CC3(c4cccc(O)c4)CCN(C)C2C3)c1 (single isomer, unassigned; (+)) [listing 1 of 2 here]
[3]
  Ki: 175 nM
Sigma 2 receptor [4]
  Ki: 38.2 nM
Mu-type opioid receptor
  Ki: 12.6 nM

## CN1CCC2(c3cccc(O)c3)CC(=O)/C(=C/c3ccc(I)cc3)C1C2 (single isomer, unassigned; (+))
[1]
  Ki: > 1000 nM
Sigma 2 receptor [2]
  Ratio: 32
[3]
  Ki: 321 nM
Sigma 2 receptor [4]
  Ki: 52.6 nM
Mu-type opioid receptor
  Ki: 26.7 nM

## CN1CCC2(c3cccc(O)c3)CC(=O)/C(=C/c3ccc(Cl)c(Cl)c3)C1C2 (single isomer, unassigned; (+))
[3]
  Ki: 271 nM
Sigma 2 receptor [4]
  Ki: 13.4 nM
Mu-type opioid receptor
  Ki: 4.5 nM

## CN1CCC2(c3cccc(O)c3)CC(=O)CC1C2 (single isomer, unassigned; (+))
[1]
  Ki: 2540 nM
[3]
  Ki: 505 nM
Mu-type opioid receptor
  Ki: 35.5 nM

## CN1CCC2(c3cccc(O)c3)CC(=O)/C(=C/c3ccccc3)C1C2 (single isomer, unassigned; (+)) [listing 2 of 2 here]
Sigma 2 receptor [2]
  Ratio: 79

## COc1ccc(/C=C2/C(=O)CC3(c4cccc(O)c4)CCN(C)C2C3)cc1 (single isomer, unassigned; (+)) [listing 2 of 2 here]
Sigma 2 receptor [2]
  Ratio: 88

## COc1cccc(/C=C2/C(=O)CC3(c4cccc(O)c4)CCN(C)C2C3)c1 (single isomer, unassigned; (+)) [listing 2 of 2 here]
Sigma 2 receptor [2]
  Ratio: 157

## COc1cccc(C23CCN(C)C(C2)/C(=C\c2ccccc2)C(=O)C3)c1 (single isomer, unassigned; (+)) [listing 2 of 2 here]
Sigma 2 receptor [2]
  Ratio: 2.8

## CN1CCC2(c3cccc(O)c3)CC(=O)/C(=C/c3ccc(Cl)cc3)C1C2 (single isomer, unassigned; (-)) [listing 1 of 2 here]
[1]
  Ki: > 500 nM
[3]
  Ki: > 500 nM
Sigma 2 receptor [4]
  Ki: 26.5 nM
Mu-type opioid receptor
  Ki: 48.2 nM

## COc1ccc(/C=C2/C(=O)CC3(c4cccc(O)c4)CCN(C)C2C3)cc1 (single isomer, unassigned; (-)) [listing 1 of 2 here]
[3]
  Ki: > 500 nM
Sigma 2 receptor [4]
  Ki: 81.3 nM
Mu-type opioid receptor
  Ki: 27 nM

## COc1cccc(/C=C2/C(=O)CC3(c4cccc(O)c4)CCN(C)C2C3)c1 (single isomer, unassigned; (-)) [listing 1 of 2 here]
[3]
  Ki: > 400 nM
Sigma 2 receptor [4]
  Ki: 46.3 nM
Mu-type opioid receptor
  Ki: 31.4 nM

## CN1CCC2(c3cccc(O)c3)CC(=O)/C(=C/c3ccc(Cl)c(Cl)c3)C1C2 (single isomer, unassigned; (-))
[3]
  Ki: > 500 nM
Sigma 2 receptor [4]
  Ki: 35.5 nM
Mu-type opioid receptor
  Ki: 45.1 nM

## CN1CCC2(c3cccc(O)c3)CC(=O)/C(=C/c3ccc(Cl)cc3)C1C2 (single isomer, unassigned; (-)) [listing 2 of 2 here]
Sigma 2 receptor [2]
  Ratio: 0.69

## COc1ccc(/C=C2/C(=O)CC3(c4cccc(O)c4)CCN(C)C2C3)cc1 (single isomer, unassigned; (-)) [listing 2 of 2 here]
Sigma 2 receptor [2]
  Ratio: 0.1

## COc1cccc(/C=C2/C(=O)CC3(c4cccc(O)c4)CCN(C)C2C3)c1 (single isomer, unassigned; (-)) [listing 2 of 2 here]
Sigma 2 receptor [2]
  Ratio: 0.12

## CN1CCC2(c3cccc(O)c3)CC(=O)/C(=C/c3ccccc3)C1C2 (stereo in doubt; 2) [listing 1 of 2 here]
[5]
  Ki: 23.3 nM
Sigma 2 receptor [4]
  Ki: 37 nM

## CN1CCC2(c3cccc(O)c3)CC(=O)/C(=C/c3ccccc3)C1C2 (stereo in doubt; 2) [listing 2 of 2 here]
Sigma 2 receptor [2]
  Ratio: 0.63

## CN1CCC2(c3cccc(O)c3)CC(=O)/C(=C/c3ccc(Cl)c(Cl)c3)C1C2 (stereo in doubt; 3)
[5]
  Ki: 65.3 nM
Sigma 2 receptor [4]
  Ki: 71.8 nM

## COc1ccc(/C=C2/C(=O)CC3(c4cccc(O)c4)CCN(C)C2C3)cc1 (stereo in doubt; 4) [listing 1 of 2 here]
[3]
  Ki: 7.1 nM
Sigma 2 receptor [4]
  Ki: 35 nM
Mu-type opioid receptor
  Ki: 4.1 nM

## COc1ccc(/C=C2/C(=O)CC3(c4cccc(O)c4)CCN(C)C2C3)cc1 (stereo in doubt; 4) [listing 2 of 2 here]
Sigma 2 receptor [2]
  Ratio: 0.53

## CN1CCC2(c3cccc(O)c3)CC(=O)/C(=C/c3ccc(Cl)cc3)C1C2 (stereo in doubt; 5) [listing 1 of 2 here]
[3]
  Ki: > 1000 nM
Sigma 2 receptor [4]
  Ki: 9.5 nM
Mu-type opioid receptor
  Ki: 21.6 nM

## CN1CCC2(c3cccc(O)c3)CC(=O)/C(=C/c3ccc(Cl)cc3)C1C2 (stereo in doubt; 5) [listing 2 of 2 here]
Sigma 2 receptor [2]
  Ratio: 4

## COc1cccc(/C=C2/C(=O)CC3(c4cccc(O)c4)CCN(C)C2C3)c1 (stereo in doubt; 6) [listing 1 of 2 here]
[1]
  Ki: > 500 nM
[3]
  Ki: > 400 nM
Sigma 2 receptor [4]
  Ki: 44.3 nM
Mu-type opioid receptor
  Ki: 11.8 nM

## COc1cccc(/C=C2/C(=O)CC3(c4cccc(O)c4)CCN(C)C2C3)c1 (stereo in doubt; 6) [listing 2 of 2 here]
Sigma 2 receptor [2]
  Ratio: 0.18

## CN1CCC2(c3cccc(O)c3)CC(=O)/C(=C/c3cccc(Cl)c3)C1C2 (stereo in doubt; 7) [listing 1 of 2 here]
[1]
  Ki: 246 nM
[3]
  Ki: 222 nM
Sigma 2 receptor [4]
  Ki: 34.5 nM
Mu-type opioid receptor
  Ki: 23.2 nM

## CN1CCC2(c3cccc(O)c3)CC(=O)/C(=C/c3cccc(Cl)c3)C1C2 (stereo in doubt; 7) [listing 2 of 2 here]
Sigma 2 receptor [2]
  Ratio: 1.5

## COc1cccc(C23CCN(C)C(C2)/C(=C\c2ccccc2)C(=O)C3)c1 (stereo in doubt; 10) [listing 1 of 2 here]
[1]
  Ki: > 1000 nM
[5]
  Ki: 138 nM
[3]
  Ki: > 500 nM
Sigma 2 receptor [4]
  Ki: 81.7 nM
Mu-type opioid receptor
  Ki: > 250 nM

## COc1cccc(C23CCN(C)C(C2)/C(=C\c2ccccc2)C(=O)C3)c1 (stereo in doubt; 10) [listing 2 of 2 here]
Sigma 2 receptor [2]
  Ratio: 1.7

## CN1CCC2(c3cccc(O)c3)CC(=O)/C(=C/c3ccc(Cl)cc3)C1C2 (stereo in doubt; (+)-5) [listing 1 of 2 here]
[3]
  Ki: 336 nM
Sigma 2 receptor [4]
  Ki: 6.4 nM
Mu-type opioid receptor
  Ki: 6.4 nM

## CN1CCC2(c3cccc(O)c3)CC(=O)/C(=C/c3ccc(Cl)cc3)C1C2 (stereo in doubt; (+)-5) [listing 2 of 2 here]
Sigma 2 receptor [2]
  Ratio: 119

## CN1CCC2(c3cccc(O)c3)CC(=O)/C(=C/c3cccc(Cl)c3)C1C2 (stereo in doubt; (+)-7) [listing 1 of 2 here]
[1]
  Ki: > 500 nM
[3]
  Ki: 217 nM
Sigma 2 receptor [4]
  Ki: 22.4 nM
Mu-type opioid receptor
  Ki: 11.8 nM

## CN1CCC2(c3cccc(O)c3)CC(=O)/C(=C/c3cccc(Cl)c3)C1C2 (stereo in doubt; (+)-7) [listing 2 of 2 here]
Sigma 2 receptor [2]
  Ratio: 138

## CN1CCC2(c3cccc(O)c3)CC(=O)CC1C2 (stereo in doubt; (-)-1)
Sigma 2 receptor [4]
  Ki: 25 nM

## CN1CCC2(c3cccc(O)c3)CC(=O)/C(=C/c3ccccc3)C1C2 (stereo in doubt; (-)-2) [listing 1 of 2 here]
[1]
  Ki: 889 nM
[3]
  Ki: 1990 nM
Sigma 2 receptor [4]
  Ki: 154 nM
Mu-type opioid receptor
  Ki: 392 nM

## CN1CCC2(c3cccc(O)c3)CC(=O)/C(=C/c3ccccc3)C1C2 (stereo in doubt; (-)-2) [listing 2 of 2 here]
Sigma 2 receptor [2]
  Ratio: 0.06

## CN1CCC2(c3cccc(O)c3)CC(=O)/C(=C/c3cccc(Cl)c3)C1C2 (stereo in doubt; (-)-7) [listing 1 of 2 here]
[1]
  Ki: > 500 nM
[3]
  Ki: 386 nM
Sigma 2 receptor [4]
  Ki: 123 nM
Mu-type opioid receptor
  Ki: 47.6 nM

## CN1CCC2(c3cccc(O)c3)CC(=O)/C(=C/c3cccc(Cl)c3)C1C2 (stereo in doubt; (-)-7) [listing 2 of 2 here]
Sigma 2 receptor [2]
  Ratio: 0.25
